Screening data from PubChem BioAssay.
mABHD4 FP – inhibitors of mouse ABHD4; inhibition, % at 8.92 µM; purified mABHD4, FP-Rh probe fluorescence polarization; Q8VD66; 370,000 tested, 0.54% active;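 active means inhibition exceeding the mean over every tested compound plus 3 SD, cut at about 30% in these data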;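 further: 0% = plate median of compound wells and 100% = S159A mutant with DMSO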
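Assay system: mouse ABHD4 enzyme, wild type / Also added: fluorescent activity-based probe FP-Rh / Doses: single nominal dose of 8.92 µM, 0.89% DMSO final / Timing: 45 min compound pre-incubation plus 60 min probe step, 25 °C / Signal: FP readout, ex 525 nm / em 598 nm / Control set: S159A mutant/DMSO as 100%, compound-well median as 0%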
PRMT1 FP inh – PRMT1 (human) inhibition, primary screen; Q99873; recombinant PRMT1, activity-based probe fluorescence polarization; inhibition, % at 2.79 µM; 370,000 tested, 1.3% active; AID 652257;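 active means inhibition above about 21% made by adding two undisclosed values, limit read from the data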
LEDGF integ inh – blocks HIV-1 LEDGF/p75-dependent DNA integration | TR-FRET IN-LEDGF/p75 DNA integration, Eu/Cy5 | inhibition, % at 3.7 µM | 370,000 tested, 0.64% active | AID 743269;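 active means inhibition above the screen-wide mean plus 3 SD, cut at about 13% in these data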;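 further: signal is the Cy5 over europium emission ratio at 671 and 618 nm; 0% = plate median of compound wells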
rCAG RNA binder – binds r(CAG) RNA repeats; r(CAG) RNA repeat, TO-PRO-1 dye displacement fluorescence; inhibition, % at 3 µM; 370,000 tested, 1.3% active; AID 651821;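 active means inhibition above the plate cutoff, the mean of all test compounds on that plate plus 3 SD, cut at about 35% in these data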;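 further: 0% = DMSO alone and 100% = 100 µM mitoxantrone as full dye displacement; higher means more dye released from RNA so lower well fluorescence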
HTRA1 inhibitor – HTRA1 (human) protease inhibition; AID 504803; Q92743; inhibition, % at 5.96 µM; recombinant HTRA1, FP-rhodamine activity-based probe, fluorescence polarization; 340,000 tested, 0.5% active; in the data active means inhibition above about 36%;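 further: 0% = enzyme with DMSO and 100% = wells lacking enzyme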
DAGLB inhibitor – blocks human DAGLB lipase activity | Q8NCG7 | HEK293T DAGLB membrane lysate, EnzChek fluorogenic substrate | inhibition, % at 5.17 µM | 340,000 tested, 0.059% active | AID 504411; in the data active means inhibition above about 34%;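 further: 0% = enzyme with vehicle and 100% = wells lacking enzyme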
Target sequence (Q8NCG7 whole entry, looked up): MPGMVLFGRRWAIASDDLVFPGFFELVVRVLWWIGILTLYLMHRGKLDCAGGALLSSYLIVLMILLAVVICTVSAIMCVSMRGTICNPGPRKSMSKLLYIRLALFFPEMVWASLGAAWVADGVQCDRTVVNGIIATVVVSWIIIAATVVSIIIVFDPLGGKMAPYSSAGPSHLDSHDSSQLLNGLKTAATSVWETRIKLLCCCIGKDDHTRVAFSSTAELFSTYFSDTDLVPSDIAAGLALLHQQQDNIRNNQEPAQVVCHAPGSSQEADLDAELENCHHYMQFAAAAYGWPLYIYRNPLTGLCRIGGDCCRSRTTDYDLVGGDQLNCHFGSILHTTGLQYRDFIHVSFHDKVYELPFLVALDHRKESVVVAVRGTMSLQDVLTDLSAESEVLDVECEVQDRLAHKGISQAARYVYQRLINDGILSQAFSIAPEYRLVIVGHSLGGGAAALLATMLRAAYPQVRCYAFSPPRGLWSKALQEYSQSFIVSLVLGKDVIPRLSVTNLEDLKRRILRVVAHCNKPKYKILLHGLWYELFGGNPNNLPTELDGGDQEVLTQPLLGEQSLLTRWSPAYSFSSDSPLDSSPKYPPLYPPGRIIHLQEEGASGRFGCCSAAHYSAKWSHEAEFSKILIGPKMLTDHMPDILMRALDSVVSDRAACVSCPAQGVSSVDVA
rCAG bind conf – r(CAG) RNA repeat binding, confirmation; shares compounds with rCAG RNA binder; AID 652065; inhibition, % at 3 µM; TO-PRO-1 dye displacement fluorescence; 4,300 tested, 70% active;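 active means inhibition above a per-plate cutoff, the mean inhibition of sample wells plus 3 SD, cut at about 35% in these data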;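 further: loss of TO-PRO-1 fluorescence as compound displaces dye from 1x1 AA loop RNA; 0% = DMSO only wells and 100% = 100 µM mitoxantrone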
dCAG dye counter – counter-screen for rCAG RNA binders: DNA CAG dye complex inhibitors. AID 652068. shares compounds with rCAG RNA binder. inhibition, % at 3 µM. 4,300 tested, 94% active. d(CAG) DNA oligo TO-PRO-1 dye displacement, fluorescence;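 active means inhibition above its plate's cutoff, the mean test-well inhibition plus 3 SD, cut at about 4.8% in these data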;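 further: 0% = DNA dye mix with DMSO and 100% = 100 µM mitoxantrone; hits displace the dye from DNA and so lower well fluorescence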
* marks the source's active call; other numbers are inactive results; x = no result given. Most compounds without a hit are left out; they make up all but 3.2% or so of the library.

SMILES	mABHD4 FP	PRMT1 FP inh	LEDGF integ inh	rCAG RNA binder	HTRA1 inhibitor	DAGLB inhibitor	rCAG bind conf	dCAG dye counter
COCc1cc(=O)n2[nH]c(N)nc2n1	0	-1	-1	4	3	0	x	x
COc1cccc(Nc2nc3ccccc3nc2NS(=O)(=O)c2cccs2)c1	18	3	-3	74*	2	9	88*	59*
CC(=O)NS(=O)(=O)c1ccc(NC(=O)c2cccc(S(=O)(=O)N3CCc4ccccc43)c2)cc1	-15	0	1	42*	-8	2	40*	13*
O=S(=O)(N/N=C1/CC(c2ccccc2)Oc2ccccc21)c1ccccc1 (stereo unspecified)	-22	0	-5	36*	-4	2	32	9.6*
CC(=O)c1cc(C#N)c(N(C)Cc2ccccc2)nc1C	1	-2	2	-5	2	-4	x	x
COC(=O)C1=C(CS(=O)(=O)c2ccccc2)NC(=O)NC1c1ccc(O)cc1 (stereo unspecified)	-3	1	1	0	5	-1	x	x
NS(=O)(=O)c1ccc(NCc2ccccc2OCc2ccccc2F)cc1	-10	-2	-1	4	-15	-2	x	x
Cc1ccc(CN2[C@@H](Cc3ccccc3)C(=O)CS2(=O)=O)cc1	-13	-1	3	41*	-66	17	21	9.1*
CC1CCN(S(=O)(=O)c2nnc(NC(=O)c3ccccc3Br)s2)CC1	1	-2	-1	37*	-4	9	28	6.5*
CCOC(=O)c1c(-c2ccc(C)o2)csc1NC(=O)CSc1nncs1	-3	4	-1	-2	-14	0	x	x
COC(=O)[C@]12C[C@H](CC(=O)NCc3cccc(C(F)(F)F)c3)C(=O)N(Cc3ccco3)C1=C[C@H](C(C)C)O[C@@H]2C1CC1	-5	0	-3	0	x	x	x	x
COC(=O)[C@]12C[C@H](CC(=O)N3CCCCC3)C(=O)N(Cc3ccco3)C1=C[C@H](C(C)(C)C)O[C@@H]2C	7	-6	5	-4	x	x	x	x
CC(=O)Nc1ccc(S(=O)(=O)Nc2nc3ccccc3nc2Nc2cccc(S(N)(=O)=O)c2)cc1	1	3	-2	52*	-5	-1	37*	7.6*
Cc1ccc(C)c(S(=O)(=O)Nc2ccccc2C(=O)Nc2ccc(S(=O)(=O)Nc3ncccn3)cc2)c1	7	-2	2	77*	1	5	51*	18*
CCOC(=O)c1cc(C#N)c(N)nc1C	3	1	-2	0	6	1	x	x
Cc1ccc(-c2cc(C(=O)Nc3ccc(S(=O)(=O)Nc4onc(C)c4C)cc3)c3ccccc3n2)cc1	-15	0	4	87*	-56	12	86*	61*
Cc1cc(NS(=O)(=O)c2ccc(NC(=O)/C=C/c3cccc(Cl)c3)cc2)no1	-2	-1	2	61*	-30	10	49*	17*
CCN1C(=O)/C(=C/c2ccc(OCc3ccc(C(=O)O)cc3)c(Cl)c2)NC1=S	-33	-5	6	57*	-38	3	51*	16*
O=C(c1cc2cc([N+](=O)[O-])ccc2s1)N1CCOCC1	2	5	-2	-1	1	3	x	x
CCOc1ccc2nc(SCC(=O)Nc3cccc(S(=O)(=O)NC4=NCCCCC4)c3)[nH]c2c1	9	6	6	14	2	-2	x	x
C#CCOc1ccc(C2C(C#N)=C(N)Oc3cc(O)ccc32)cc1 (stereo unspecified)	4	8	-1	11	-36	-1	x	x
CCCc1c(NC(=O)Nc2ccc(F)cc2)cnn1-c1ccccc1	-4	3	-1	-4	-7	0	x	x
Cc1ccc(CNC(=O)CC(C)S(=O)(=O)c2ccc3c(c2)NC(=O)CO3)cc1 (stereo unspecified)	0	7	-11	-2	2	2	x	x
Cc1ccc(-n2c(SCC(=O)c3ccc(O)c(O)c3)nnc2-c2ccccc2)cc1	3	19	11	39*	x	x	37*	15*
CCOC(=O)Cc1csc(NC(=O)Nc2ccc(Cl)cc2)n1	-15	-4	4	40*	-22	1	43*	17*
